Results on ten compounds are retold here after ChEMBL document CHEMBL5042558, “Selective Macrocyclic Inhibitors of DYRK1A/B” (ACS Med Chem Lett, 2022).

Usually pIC50 stands for −log10 of the IC50, conventionally taken in molar units. One may read the Cmax as the peak of the concentration-time curve. What is called half-life is how long it takes for the measured level to halve. As usually defined, the AUC is concentration integrated over time. For orientation: clearance means the rate of elimination divided by the concentration.

pIC50: −log10 of the molar value. Active and inactive are the calls of the source. The calls are words filed in the database; no cut-off is given here.

In data set [1] the test system is CAL-27. The data set can be described thus: Induction of apoptosis in human CAL-27 cells assessed as PARP level at 10 uM after 24 hrs by Immunoblot analysis relative to control. The data set is classed as functional. (A western blot detects proteins with antibodies after separation by electrophoresis.)
The subject of data set [2] is CAL-27. The experiment in a line: Induction of apoptosis in human CAL-27 cells assessed as BCL-xL level at 10 uM after 24 hrs by Immunoblot analysis relative to control. Format: functional.
In data set [3] the test system is CAL-27. The data set can be described thus: Induction of apoptosis in human CAL-27 cells assessed as increase in cleaved-PARP level at 10 uM after 24 hrs by Immunoblot analysis relative to control. Format: functional.
Data set [4] relates to CAL-27. The data set can be described thus: Induction of apoptosis in human CAL-27 cells assessed as increase in cleaved-PARP level at 1 uM after 24 hrs by Immunoblot analysis relative to control. The data set is classed as functional.
The subject of data set [5] is CAL-27. The data set can be described thus: Induction of apoptosis in human CAL-27 cells assessed as PARP level at 1 uM after 24 hrs by Immunoblot analysis relative to control. The data set is classed as functional.
Data set [6] concerns CAL-27. The experiment in a line: Induction of apoptosis in human CAL-27 cells assessed as BCL-xL level at 1 uM after 24 hrs by Immunoblot analysis relative to control. The data set is classed as functional.
The target in data set [7] is Dual specificity tyrosine-phosphorylation-regulated kinase 1B (Homo sapiens, UniProt Q9Y463). The experiment in a line: Inhibition of DYRK1B (unknown origin) measured after 6 hrs in presence of ATP by Z'-LYTE assay.
For data set [8], the system named is FaDu. The experiment in a line: Antiproliferative activity against human FaDu cells assessed as reduction in cell viability at 10 uM measured after 72 hrs by Celltiter-Glo luminescent assay. Format: functional.
The test system of data set [9] is CAL-27. The experiment in a line: Induction of apoptosis in human CAL-27 cells assessed as decrease in AKT phosphorylation at S473 residue at 5 uM after 24 hrs by Immunoblot analysis relative to control. Further details: scale not given: the % may be the effect or the level left. The data set is classed as functional.
In data set [10] the test system is CAL-27. The experiment in a line: Induction of apoptosis in human CAL-27 cells assessed as decrease in AKT phosphorylation at S473 residue at 0.5 uM after 24 hrs by Immunoblot analysis relative to control. On the set-up: scale not given: the % may be the effect or the level left. Format: functional.
The test system of data set [11] is CAL-27. The experiment in a line: Induction of apoptosis in human CAL-27 cells assessed as decrease in AKT phosphorylation at S473 residue at 10 uM after 24 hrs by Immunoblot analysis relative to control. On the set-up: scale not given: the % may be the effect or the level left. The data set is classed as functional.
The test system of data set [12] is HEK-293T. The experiment in a line: Antiproliferative activity against human HEK293T cells assessed as reduction in cell viability at 10 uM measured after 72 hrs by Celltiter-Glo luminescent assay. The data set is classed as toxicity, cell-based. (In general: ATP-based viability assays read luminescence as a measure of living cells.)
The test system of data set [13] is CAL-27. The data set can be described thus: Induction of apoptosis in human CAL-27 cells assessed as decrease in FOXO3A phosphorylation at serine 253 residue at 1 uM after 24 hrs by Immunoblot analysis relative to control. On the set-up: scale not given: the % may be the effect or the level left. The data set is classed as functional.
Data set [14] deals with CAL-27. The data set can be described thus: Induction of apoptosis in human CAL-27 cells assessed as decrease in FOXO3A phosphorylation at serine 253 residue at 5 uM after 24 hrs by Immunoblot analysis relative to control. Format: functional. On the set-up: scale not given: the % may be the effect or the level left.
Data set [15] has as its system CAL-27. The experiment in a line: Antiproliferative activity against human CAL-27 cells assessed as reduction in cell viability at 10 uM measured after 72 hrs by Celltiter-Glo luminescent assay. The data set is classed as functional.
The target in data set [16] is Serine/threonine-protein kinase ATR (Homo sapiens) (UniProt Q13535). The data set can be described thus: Inhibition of ATR (unknown origin) in human CAL-27 cells measured after 6 hrs by select screen kinase assay. Format: cell-based.
Data set [17] relates to CAL-27. The data set can be described thus: Induction of apoptosis in human CAL-27 cells assessed as decrease in FOXO3A phosphorylation at serine 253 residue at 0.5 uM after 24 hrs by Immunoblot analysis relative to control. On the set-up: scale not given: the % may be the effect or the level left. Format: functional.
For data set [18], the system named is CAL-27. The experiment in a line: Induction of apoptosis in human CAL-27 cells assessed as decrease in FOXO3A phosphorylation at serine 253 residue at 10 uM after 24 hrs by Immunoblot analysis relative to control. The data set is classed as functional. Further details: scale not given: the % may be the effect or the level left.
Data set [19] deals with CAL-27. The data set can be described thus: Induction of apoptosis in human CAL-27 cells assessed as decrease in AKT phosphorylation at S473 residue at 1 uM after 24 hrs by Immunoblot analysis relative to control. Format: functional. On the set-up: scale not given: the % may be the effect or the level left.
The target in data set [20] is Cyclin-dependent kinase 8 (Homo sapiens) (UniProt P49336). The experiment in a line: Inhibition of CDK8 (unknown origin) in human CAL-27 cells measured after 6 hrs by select screen kinase assay. Format: cell-based. Put shortly:
(§1)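 Cellular kinase profiling by KiNativ in CAL27 head and neck squamous carcinoma cells. Cells were treated with compound at 1 μM for 6 h, then kinase engagement was profiled across the kinome by KiNativ.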

Data set [21] concerns the target Cyclin-dependent kinase 19 (Homo sapiens) (UniProt Q9BWU1). The data set can be described thus: Inhibition of […] (unknown origin) in human CAL-27 cells measured after 6 hrs by select screen kinase assay. The data set is classed as cell-based. Put shortly: as §1
Data set [22] is described as follows: Cmax in C57BL/6 mouse at 10 mg/kg, po measured upto 8 hrs by LC-MS/MS analysis. The data set is classed as ADME, organism-based. Further details: route oral, dose 10 mg/kg, time <=8. Conditions: in vivo.
A short description of data set [23]: Half life in C57BL/6 mouse at 5 mg/kg, iv measured upto 8 hrs by LC-MS/MS analysis. The data set is classed as ADME, organism-based. The following applies: in vivo.
The nature of data set [24]: Half life in C57BL/6 mouse at 10 mg/kg, po measured upto 8 hrs by LC-MS/MS analysis. The data set is classed as ADME, organism-based. The following applies: in vivo.
A short description of data set [25]: AUC (0-infinity) in C57BL/6 mouse at 5 mg/kg, iv measured upto 8 hrs by LC-MS/MS analysis. Conditions: in vivo. Format: ADME, organism-based. On the set-up: route intravenous, dose 5 mg/kg, time <=8.
For data set [26], the target named is Myosin light chain kinase, smooth muscle (Homo sapiens, UniProt Q15746). The data set can be described thus: Inhibition of MYLK (unknown origin) at 1 uM by kinome scan method.
Data set [27] is described as follows: Oral bioavailability in C57BL/6 mouse at 10 mg/kg measured upto 8 hrs by LC-MS/MS analysis. Conditions: mouse, in vivo, 10 mg/kg, 8 h. The data set is classed as ADME, organism-based.
Data set [28] is described as follows: AUC (0-infinity) in C57BL/6 mouse at 10 mg/kg, po measured upto 8 hrs by LC-MS/MS analysis. Conditions: mouse, in vivo, 8 h. Format: ADME, organism-based. Further details: route oral, dose 10 mg/kg, time <=8.
Data set [29] can be described thus: Clearance in C57BL/6 mouse at 5 mg/kg, iv measured upto 8 hrs by LC-MS/MS analysis. The data set is classed as ADME, organism-based. The following applies: in vivo.
The target of data set [30] is Receptor-type tyrosine-protein kinase FLT3 (Homo sapiens, UniProt P36888). The experiment in a line: Inhibition of FLT3 (unknown origin) at 1 uM by kinome scan method.
Sequence of Receptor-type tyrosine-protein kinase FLT3 (P36888 whole entry): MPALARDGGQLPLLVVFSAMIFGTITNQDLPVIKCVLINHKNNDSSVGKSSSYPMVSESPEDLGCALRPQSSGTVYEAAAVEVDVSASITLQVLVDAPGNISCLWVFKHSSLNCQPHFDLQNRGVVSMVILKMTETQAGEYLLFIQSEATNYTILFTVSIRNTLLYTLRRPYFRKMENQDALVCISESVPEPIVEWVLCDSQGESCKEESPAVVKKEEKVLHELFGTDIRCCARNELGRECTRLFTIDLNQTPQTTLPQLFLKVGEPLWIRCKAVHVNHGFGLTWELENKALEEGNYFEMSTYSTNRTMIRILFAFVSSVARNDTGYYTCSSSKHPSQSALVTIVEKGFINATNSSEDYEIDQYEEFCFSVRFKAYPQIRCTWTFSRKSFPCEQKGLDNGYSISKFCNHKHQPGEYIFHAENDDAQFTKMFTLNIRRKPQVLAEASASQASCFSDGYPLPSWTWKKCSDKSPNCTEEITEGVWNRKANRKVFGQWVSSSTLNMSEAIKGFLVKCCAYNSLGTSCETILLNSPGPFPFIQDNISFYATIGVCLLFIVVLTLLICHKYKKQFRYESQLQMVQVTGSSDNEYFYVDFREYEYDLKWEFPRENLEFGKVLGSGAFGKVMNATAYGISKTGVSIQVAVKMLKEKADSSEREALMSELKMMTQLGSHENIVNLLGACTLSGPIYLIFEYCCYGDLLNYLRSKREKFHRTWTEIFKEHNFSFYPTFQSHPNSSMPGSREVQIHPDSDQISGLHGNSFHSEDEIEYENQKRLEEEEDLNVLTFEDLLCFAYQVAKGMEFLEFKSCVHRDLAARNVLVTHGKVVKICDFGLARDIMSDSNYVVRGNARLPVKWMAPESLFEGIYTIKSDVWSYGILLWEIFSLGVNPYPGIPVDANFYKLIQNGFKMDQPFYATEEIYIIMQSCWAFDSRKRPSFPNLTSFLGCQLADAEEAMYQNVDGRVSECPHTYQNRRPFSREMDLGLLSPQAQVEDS

Sequence of Dual specificity tyrosine-phosphorylation-regulated kinase 1B (Q9Y463 whole entry): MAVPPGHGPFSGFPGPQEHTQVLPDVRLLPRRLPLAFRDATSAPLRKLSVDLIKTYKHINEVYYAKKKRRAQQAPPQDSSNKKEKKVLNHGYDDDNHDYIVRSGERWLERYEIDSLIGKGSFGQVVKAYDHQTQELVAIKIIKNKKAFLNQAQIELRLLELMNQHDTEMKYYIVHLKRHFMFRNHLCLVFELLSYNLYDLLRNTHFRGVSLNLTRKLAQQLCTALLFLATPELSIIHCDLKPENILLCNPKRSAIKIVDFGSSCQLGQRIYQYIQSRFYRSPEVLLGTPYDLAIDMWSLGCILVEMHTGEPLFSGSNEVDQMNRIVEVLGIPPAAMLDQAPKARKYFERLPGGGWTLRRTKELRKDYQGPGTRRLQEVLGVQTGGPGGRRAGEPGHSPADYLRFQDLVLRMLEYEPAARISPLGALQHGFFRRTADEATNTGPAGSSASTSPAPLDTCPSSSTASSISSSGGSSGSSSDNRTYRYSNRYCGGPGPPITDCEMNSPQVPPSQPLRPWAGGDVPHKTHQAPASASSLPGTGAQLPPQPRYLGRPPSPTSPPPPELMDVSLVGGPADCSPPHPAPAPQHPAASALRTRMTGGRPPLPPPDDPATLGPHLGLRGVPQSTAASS
Sequence of Serine/threonine-protein kinase ATR (Homo sapiens) (Q13535 whole entry, looked up): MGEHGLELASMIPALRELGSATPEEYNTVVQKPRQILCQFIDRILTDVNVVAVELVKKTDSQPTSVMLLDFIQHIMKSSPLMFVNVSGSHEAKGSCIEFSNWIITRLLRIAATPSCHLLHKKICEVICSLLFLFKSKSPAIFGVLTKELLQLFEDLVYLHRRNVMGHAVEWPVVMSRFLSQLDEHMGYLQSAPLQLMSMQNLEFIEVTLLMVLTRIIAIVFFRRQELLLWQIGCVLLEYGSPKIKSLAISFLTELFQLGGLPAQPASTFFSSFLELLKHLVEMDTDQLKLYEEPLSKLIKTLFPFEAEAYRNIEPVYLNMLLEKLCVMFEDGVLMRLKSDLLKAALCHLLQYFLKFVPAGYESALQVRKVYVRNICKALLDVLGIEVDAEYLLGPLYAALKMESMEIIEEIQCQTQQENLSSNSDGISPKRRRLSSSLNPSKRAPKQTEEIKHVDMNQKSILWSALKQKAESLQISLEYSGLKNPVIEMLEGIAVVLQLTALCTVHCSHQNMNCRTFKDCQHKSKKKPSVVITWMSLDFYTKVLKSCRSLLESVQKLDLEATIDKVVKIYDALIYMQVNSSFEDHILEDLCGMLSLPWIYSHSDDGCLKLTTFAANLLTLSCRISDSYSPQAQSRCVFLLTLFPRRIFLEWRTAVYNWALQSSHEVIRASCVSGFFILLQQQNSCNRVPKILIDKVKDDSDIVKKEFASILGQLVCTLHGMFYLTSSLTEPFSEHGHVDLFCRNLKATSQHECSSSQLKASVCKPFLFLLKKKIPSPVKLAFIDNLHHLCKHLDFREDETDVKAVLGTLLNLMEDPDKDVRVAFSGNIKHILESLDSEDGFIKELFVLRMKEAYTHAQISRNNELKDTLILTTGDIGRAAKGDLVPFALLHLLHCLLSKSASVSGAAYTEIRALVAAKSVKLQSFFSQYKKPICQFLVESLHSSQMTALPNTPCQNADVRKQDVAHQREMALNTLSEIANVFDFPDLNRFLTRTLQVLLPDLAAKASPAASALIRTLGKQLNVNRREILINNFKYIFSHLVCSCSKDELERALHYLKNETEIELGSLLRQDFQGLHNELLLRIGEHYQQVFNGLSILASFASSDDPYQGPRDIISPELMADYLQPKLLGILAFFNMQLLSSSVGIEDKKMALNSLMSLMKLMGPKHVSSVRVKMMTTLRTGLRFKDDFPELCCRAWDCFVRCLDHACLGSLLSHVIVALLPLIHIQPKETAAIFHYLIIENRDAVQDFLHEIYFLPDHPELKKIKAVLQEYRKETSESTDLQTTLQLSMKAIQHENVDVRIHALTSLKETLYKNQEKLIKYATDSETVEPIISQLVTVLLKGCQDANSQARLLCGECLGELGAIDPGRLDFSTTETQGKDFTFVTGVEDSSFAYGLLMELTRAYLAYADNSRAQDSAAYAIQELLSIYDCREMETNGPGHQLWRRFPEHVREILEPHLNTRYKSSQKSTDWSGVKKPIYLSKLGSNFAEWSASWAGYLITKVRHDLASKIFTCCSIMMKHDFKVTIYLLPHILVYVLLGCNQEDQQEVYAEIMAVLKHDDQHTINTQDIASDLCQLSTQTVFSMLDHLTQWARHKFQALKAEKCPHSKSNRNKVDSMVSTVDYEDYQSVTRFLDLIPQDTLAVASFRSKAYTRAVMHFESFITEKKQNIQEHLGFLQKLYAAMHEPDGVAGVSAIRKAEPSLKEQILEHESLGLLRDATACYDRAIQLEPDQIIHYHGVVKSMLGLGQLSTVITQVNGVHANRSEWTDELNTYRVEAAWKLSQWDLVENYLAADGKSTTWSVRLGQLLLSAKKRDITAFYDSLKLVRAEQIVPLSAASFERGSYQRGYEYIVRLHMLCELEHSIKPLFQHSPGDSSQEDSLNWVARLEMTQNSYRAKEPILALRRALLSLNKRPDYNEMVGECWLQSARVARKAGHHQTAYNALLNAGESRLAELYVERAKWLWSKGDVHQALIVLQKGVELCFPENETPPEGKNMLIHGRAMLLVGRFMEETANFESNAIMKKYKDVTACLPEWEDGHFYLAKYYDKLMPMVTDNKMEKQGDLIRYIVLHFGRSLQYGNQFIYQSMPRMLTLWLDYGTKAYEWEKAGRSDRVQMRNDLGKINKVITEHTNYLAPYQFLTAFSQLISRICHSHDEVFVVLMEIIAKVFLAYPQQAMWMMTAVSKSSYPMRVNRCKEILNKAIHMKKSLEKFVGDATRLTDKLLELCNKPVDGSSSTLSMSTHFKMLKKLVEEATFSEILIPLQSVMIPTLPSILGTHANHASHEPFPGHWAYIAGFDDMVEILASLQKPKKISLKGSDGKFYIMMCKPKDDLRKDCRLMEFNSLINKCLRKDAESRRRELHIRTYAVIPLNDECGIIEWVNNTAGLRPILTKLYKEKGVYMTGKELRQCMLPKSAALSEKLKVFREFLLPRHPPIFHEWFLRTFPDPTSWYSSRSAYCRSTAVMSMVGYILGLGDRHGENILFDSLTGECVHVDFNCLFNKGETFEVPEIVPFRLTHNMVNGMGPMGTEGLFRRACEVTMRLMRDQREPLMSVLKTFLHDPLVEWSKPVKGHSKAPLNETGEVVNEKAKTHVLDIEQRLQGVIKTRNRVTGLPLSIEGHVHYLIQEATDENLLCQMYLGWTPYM
Sequence of Cyclin-dependent kinase 8 (Homo sapiens) (P49336 whole entry): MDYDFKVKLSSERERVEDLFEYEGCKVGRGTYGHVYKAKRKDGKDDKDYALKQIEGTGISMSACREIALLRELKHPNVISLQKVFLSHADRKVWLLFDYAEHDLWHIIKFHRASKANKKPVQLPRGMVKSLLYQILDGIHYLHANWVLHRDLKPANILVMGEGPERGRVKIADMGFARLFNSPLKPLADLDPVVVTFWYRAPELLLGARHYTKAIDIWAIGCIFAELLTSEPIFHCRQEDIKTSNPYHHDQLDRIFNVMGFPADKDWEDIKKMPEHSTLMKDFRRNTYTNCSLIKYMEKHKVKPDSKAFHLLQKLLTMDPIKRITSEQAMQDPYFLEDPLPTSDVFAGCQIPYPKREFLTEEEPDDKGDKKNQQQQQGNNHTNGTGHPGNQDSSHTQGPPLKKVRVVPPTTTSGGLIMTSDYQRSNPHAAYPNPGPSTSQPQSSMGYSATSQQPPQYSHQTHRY

For `Cc1[nH]c2ncc3cc2c1-c1cn(nc1C(F)(F)F)CCCC(=O)N(C)Cc1nn(C)c(C#N)c1-3`, the Activity was 134% in data set [1]; 105% in data set [2]; 190% in [3]; 133% in data set [4]; 120% in data set [5]; 103% in [6].
For the compound `COc1c2c(nn1C)CN(C(C)C)C(=O)CCCn1cc(c(C(F)(F)F)n1)-c1c(C)[nH]c3ncc-2cc13`, the Activity in data set [1] was 117%; in data set [2] it was 61%; in data set [3], 145%; in data set [4], 119%; in [5] it was 113%; in [6] it was 79%.
Take `CN1Cc2nn(C)cc2-c2cnc3[nH]cc(c3c2)-c2cnn(c2)CCCCC1=O`: in data set [7], the pIC50 was 6.82.
Take `O=C(O)c1ccc2c(c1)nc(Nc1cccc(Cl)c1)c1ccncc12` [SILMITASERTIB]: the Activity was determined as 75% in [8]; 137% in data set [1]; 103% in data set [2]; 871% in [3]; 85% in data set [9]; 54% in data set [10]. Further, the Activity in [11] is 85%; in data set [12], “Active”; in data set [13], 150%; in data set [4], 201%; in data set [14] it was 139%; in data set [15] it was 80%. Moreover, the Activity in data set [5] was 127%; in data set [17] it was 103%; in data set [18] it was 150%; in [19], 53%; in data set [6] it was 80%. In addition, in [16], the inhibition entry was “Active”.
Take `CN1Cc2nn(C)c(C#N)c2-c2cnc3[nH]cc(c3n2)-c2cn(nc2C(F)(F)F)CCCC1=O`: the pIC50 in data set [7] was 7.74.
In the case of `COc1ccc2c(c1)[nH]c1c(C)nccc12` [HARMINE], the outcome in data set [8] was inactive. Also, the Activity in data set [1] was determined as 141%; in [2] it was 93%; in [3], 210%; in [9] it was 133%; in data set [10], 64%; in data set [11], 143%. Moreover, the Activity result was “Active” in data set [12]; 107% in [13]; 139% in [4]; 110% in data set [14]; 113% in [5]; 82% in data set [17]. For the same compound, the figures for the Activity in [18], in [19] and in data set [6] were 90%, 93% and 92%, respectively. Besides, the inhibition entry in data set [20] and in data set [21] was “Active” each time.
For the compound `COc1c2c(nn1C)CN(C(C)C)C(=O)CCCn1cc(c(C(F)(F)F)n1)-c1c[nH]c3ncc-2cc13`, the Activity in [1] is given as 112%; in data set [2], 84%; in data set [3] it was 538%; in data set [4], 140%; in data set [5], 110%; in data set [6], 130%.
As for `CN1Cc2nn(C)c(C#N)c2-c2cnc3[nH]nc(c3c2)-c2cn(nc2C(F)(F)F)CCCC1=O`, in [7], the pIC50 is 6.03.
For the compound `CN1Cc2nn(C)c(C#N)c2-c2cc3c(c[nH]c3nn2)-c2cn(nc2C(F)(F)F)CCCC1=O`, the pIC50 in [7] is 5.52.
In the case of `CN1Cc2nn(C)c(C#N)c2-c2cnc3[nH]cc(c3c2)-c2cn(nc2C(F)(F)F)CCCC1=O`, the peak concentration (Cmax) in data set [22] was found to be 11.6 µM. The half-life in [23] is 0.3 h; in [24], 2 h. The values for the AUC in [25] and in data set [28] were 504.9 ng·h/mL and 23.6 ng·h/mL, respectively. For the same compound, the pIC50 is 6.48 in [26] and 6.45 in data set [30]. Moreover, in [12], the Activity result is “Non-Toxic”. Further, the F in data set [27] was determined as 1.1%. Besides, the clearance in data set [29] was 167 mL/min/kg.
